Assay results taken from the M2OR odorant receptor database.

The molecules below were run against T1, OR10P1 (Homo sapiens) (UniProt Q8NGE3). Settings: stereoisomer not certain.
T1 sequence (whole entry): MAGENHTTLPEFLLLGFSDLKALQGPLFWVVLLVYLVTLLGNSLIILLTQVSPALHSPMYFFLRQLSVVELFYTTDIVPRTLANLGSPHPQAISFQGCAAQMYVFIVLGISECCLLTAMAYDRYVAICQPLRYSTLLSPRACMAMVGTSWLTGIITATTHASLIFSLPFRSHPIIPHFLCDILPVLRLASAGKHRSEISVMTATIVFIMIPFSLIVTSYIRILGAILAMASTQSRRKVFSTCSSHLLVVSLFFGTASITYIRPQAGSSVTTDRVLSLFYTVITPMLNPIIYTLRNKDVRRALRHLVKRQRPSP
Procedure, shortened: (§1)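 Transient luciferase assays in mammalian cell lines were common, though methods varied by source. The values come from published papers and their supplementary material, with extra details from the original authors when needed. Responsive refers to a measured signal the original authors judged statistically different from baseline, and non-responsive (inactive) to the remainder.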
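Also: active if original authors judged signal statistically different from baseline.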

Odorant receptor agonist call, inactive:
CCCCCCC=CCCC=O
CC1CCCCCCCCCCCCC(=O)C1 (stereo not given)
CCC1OC(=O)C(O)=C1C (stereo not given)
CCCCCC(=O)C(C)C(C)=O (stereo not given)
CC1=C(O)C(=O)C(C)O1 (stereo not given)
CC1=NC(C)C(C)S1 (stereo not given)
CCC1OC(C)=C(O)C1=O (stereo not given)
CCCC(S)CCOC(C)=O (stereo not given)
CCCCCC(S)C(C)CO (stereo not given)
CCCCC(S)C(C)CO (stereo not given)
CC(CO)CS (stereo not given)
CC(=O)c1c(C)c([N+](=O)[O-])c(C(C)(C)C)c([N+](=O)[O-])c1C
Cc1cnc(C)c(C)n1
CCC(S)C(C)CO (stereo not given)
CC1=C(O)C(=O)OC1C (stereo not given)

These molecules were tested against T2, OR10Q1 (Homo sapiens) (UniProt Q8NGQ4). Settings: stereoisomer not certain.
T2 sequence (whole entry): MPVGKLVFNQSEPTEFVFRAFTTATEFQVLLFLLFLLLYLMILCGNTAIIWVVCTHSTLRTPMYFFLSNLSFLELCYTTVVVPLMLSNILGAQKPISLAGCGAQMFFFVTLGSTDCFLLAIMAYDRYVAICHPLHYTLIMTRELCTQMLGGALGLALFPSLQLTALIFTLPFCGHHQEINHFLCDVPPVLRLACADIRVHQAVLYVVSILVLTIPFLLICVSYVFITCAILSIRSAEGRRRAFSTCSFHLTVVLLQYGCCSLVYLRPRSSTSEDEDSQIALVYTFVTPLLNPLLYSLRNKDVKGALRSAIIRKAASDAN
Procedure, shortened: as §1

Odorant receptor agonist call, inactive:
CCCCCCC=CCCC=O
CC1CCCCCCCCCCCCC(=O)C1 (stereo not given)
CCC1OC(=O)C(O)=C1C (stereo not given)
CCCCCC(=O)C(C)C(C)=O (stereo not given)
CC1=C(O)C(=O)C(C)O1 (stereo not given)
CC1=NC(C)C(C)S1 (stereo not given)
CCC1OC(C)=C(O)C1=O (stereo not given)
CCCC(S)CCOC(C)=O (stereo not given)
CCCCCC(S)C(C)CO (stereo not given)
CCCCC(S)C(C)CO (stereo not given)
CC(CO)CS (stereo not given)
CC(=O)c1c(C)c([N+](=O)[O-])c(C(C)(C)C)c([N+](=O)[O-])c1C
Cc1cnc(C)c(C)n1
CCC(S)C(C)CO (stereo not given)
CC1=C(O)C(=O)OC1C (stereo not given)
